# Only some compounds are listed: those with a hit (about 4.8% of all), similar ones and a draw of the others.
# HSF-1 act = HSF-1 activators, primary screen, NIH3T3-HGL cells, MG132 stress, luminescence, single point | activation, % at 9 µM | NIH3T3-HGL HSF-1 luciferase reporter, 8 h; 100% = twice DMSO control signal | hit rate 1.7% among 300,000 | AID 504408, 2011;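 active means mean replicate activation of at least 50% with a set share of replicates each reaching 50%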;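 further: 0% = median of the neutral control wells and 100% = twice that signal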
# HSF1 inhib = HSF1 inhibitors in luciferase reporter cells, primary screen, cell-based, NIH3T3, luminescence | hit rate 0.77% among 300,000 | activity change, negative = inhibition, % at 7.5 µM (by protocol) | AID 2098, 2009 | NIH3T3-HGL HSE-luciferase, MG132-induced, luminescence 8 h; hits give low values;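 active means more than half of replicate wells show activity change below -50%, luminescence cut by over half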;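 further: luciferase reports HSF-1 transcriptional activity via heat shock element; 0% = median of DMSO wells and -100% = zero luminescence signal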
# 697 NFkB inh = inhibitors of PMA/ionomycin-induced NF-kB reporter, 697 cells, primary screen, B-cell NF-kB inhibitor project, cell-based, luminescence, uHTS | AID 435022, 2010 | hit rate 0.33% among 330,000 | inhibition, % at 4 µM | 697 B-cell NF-kB luciferase reporter, 16 h; in the data active means inhibition above about 35%
# GPR7 antag = GPR7 receptor antagonists, primary screen, cell-based, fluorescence, single concentration; Neuropeptides B/W receptor type 1 (Homo sapiens), P48145; GPR7-expressing cells, fluorescence antagonist assay; inhibition, % at 4.4 µM; hit rate 1.1% among 290,000; AID 1861, 2009; in the data active means inhibition above about 16%, passing the limit was not always enough;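 further: cells stimulated with the agonist NPW; 0% = agonist with vehicle and 100% = vehicle without agonist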
# Target sequence (P48145 whole entry, looked up): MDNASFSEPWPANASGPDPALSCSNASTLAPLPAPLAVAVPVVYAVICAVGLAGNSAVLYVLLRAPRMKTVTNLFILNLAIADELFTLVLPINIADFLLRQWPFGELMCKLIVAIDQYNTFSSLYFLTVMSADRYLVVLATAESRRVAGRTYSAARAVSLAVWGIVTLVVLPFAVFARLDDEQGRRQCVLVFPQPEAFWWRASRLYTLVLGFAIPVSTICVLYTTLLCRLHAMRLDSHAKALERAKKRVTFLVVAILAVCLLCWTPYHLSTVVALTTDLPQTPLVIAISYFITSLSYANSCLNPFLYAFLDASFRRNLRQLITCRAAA
# Jurkat NFkB inh = inhibitors of induced NF-kB luciferase reporter, primary screen, TCR NF-kB activation inhibitor project, cell-based, luminescence, uHTS | inhibition, % at 4 µM | Jurkat, PMA/ionomycin-induced NF-kB luciferase reporter | hit rate 0.53% among 330,000; in the data active means inhibition above about 50%
# T cruzi inh = inhibitors of intracellular T. cruzi growth, primary screen, luminescence, NIH3T3 host cells; T. cruzi beta-gal in NIH3T3, 90 h; inhibition, % (test concentration not listed); hit rate 1.4% among 300,000; AID 1885, 2009;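 active means mean inhibition across valid replicates above about 55%, limit read from the data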;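 further: signal also drops with host cell toxicity which is not excluded here; 0% = plate median of DMSO wells and 100% = zero luminescence signal; higher percent means less beta-gal luminescence so fewer parasites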
#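 System – NIH/3T3 host cells with β-galactosidase reporter T. cruzi · Doses – single 50 nL compound addition per well in DMSO · Reagent – 5000 T. cruzi trypomastigotes/well · Medium – Low-serum DMEM with 2% FBS · Timing – ≥90 h infection period, 3 h prior cell attachment · Evaluation – parasite load inhibition, % · Technique – GalScreen luminescence, 60 min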
# * marks the source's active call; other numbers are inactive results; . = no result shown.
SMILES,HSF-1 act,HSF1 inhib,697 NFkB inh,GPR7 antag,Jurkat NFkB inh,T cruzi inh
CC(=O)c1ccc(NC(=O)CSc2nc(N)c3cc4c(nc3n2)CCCC4)cc1,29.8,22.2,-41.9,-21.9,-37.2,-5.3
COc1ccc(N/C(N)=N/c2nc(CSc3nnc(C)s3)cc(=O)[nH]2)cc1,-4.0,-6.7,-27.5,0.9,32.2,-55.6
Cc1ccc(NC(=O)c2cc([N+](=O)[O-])ccc2N2CCOCC2)cc1S(=O)(=O)N1CCOCC1,1.1,0.3,-1.2,7.3,4.1,16.5
CCCCCN(C(=O)CCC(=O)OCc1cccc(F)c1)c1c(N)n(CCCC)c(=O)[nH]c1=O,20.0,10.6,11.6,.,-3.6,-2.8
S=C(N/N=C/c1cccs1)NC1CC2CCC1C2 (stereo not given),64.4*,29.9,-40.9,-25.3,-21.8,12.6
Cc1ncc([N+](=O)[O-])n1CC(=O)NCc1ccccc1,13.3,-1.1,11.8,-5.3,14.9,4.8
COc1cccc(C(=O)c2c[nH]c(C(=O)NCc3ccco3)c2)c1,-64.2,-56.2*,-8.9,-0.4,4.7,-3.1
CCOC(=O)C1(Cc2cccc(OC)c2)CCCN(C(=O)c2cc(C)on2)C1 (stereo not given),15.6,14.2,-45.1,-7.5,-41.2,-3.9
CC1(C(=O)NCCCNc2ncc(C(F)(F)F)cc2Cl)C=CC2(CCCCC2)N1C(=O)c1ccccc1 (stereo not given),-76.7,-69.0*,12.6,.,4.4,17.4
Cc1ccc(N(Cc2cc3ccc(C)cc3[nH]c2=O)C(=O)c2cccs2)cc1,-88.0,-85.0*,2.0,-14.7,-3.0,8.4
C/C(=N\NC(=O)COc1ccccc1-c1ccccc1)c1ccccn1,-15.8,-0.2,-13.0,8.3,37.5,71.1*
COc1cc(NC(=S)NC(C)(C)C)c(OC)cc1Cl,63.4*,32.4,-9.3,-3.5,11.3,15.8
COCCn1c(-c2ccc(Br)cc2)csc1=Nc1cccnc1,.,.,-6.5,-3.3,12.3,.
CCOc1ccc(C(C)=O)cc1COC(=O)CNC(=O)C12CC3CC(CC(C3)C1)C2,.,.,-2.8,.,14.3,.
Cc1ccc(NNC(=O)c2ccno2)c(C)c1,68.4*,19.1,-3.9,-9.7,8.7,9.1
Cc1ccc(-c2nc3ccccc3[nH]2)cc1NC(=O)c1ccco1,23.0,5.9,5.1,3.4,-27.4,12.6
CCOc1ccc(S(=O)(=O)N2CCN(CN3C(=O)CC4(CCCC4)C3=O)CC2)cc1,.,.,7.1,.,-4.9,.
CN(Cc1cccnc1)C(=O)c1cc(S(=O)(=O)Nc2ccccc2F)ccc1Cl,.,.,-8.5,.,-6.3,.
Cc1c(O[C@@H]2O[C@H](CO)[C@@H](O)[C@H](O)[C@H]2O)c(CO)c(O[C@@H]2O[C@H](CO)[C@@H](O)[C@H](O)[C@H]2O)c2c1O[C@@H](c1ccccc1)C[C@@H]2O,.,.,10.7,.,-3.3,.
COC(=O)c1ccc(OC(=O)CCN2C(=O)C3CCCCC3C2=O)cc1 (stereo not given),60.9*,25.3,-2.5,2.0,0.3,-6.1
Cc1cc(/C=N/N2CCN(C)CC2)c(C)n1-c1ccccc1F,1.3,1.7,-12.0,-1.4,-15.6,67.1*
CC1CCN(C(=O)Cn2c3ccc(F)cc3c3nc4n(c(=O)c32)CCCS4)CC1,4.0,-0.9,12.5,-5.7,1.4,-7.5
COc1cc(C(=O)NNC(=O)COc2ccccc2Cl)ccc1OCC(=O)N1CCOCC1,.,.,9.4,.,-0.6,.
CC1CCN(S(=O)(=O)c2cccc(C(=O)N(Cc3ccccc3)c3ccccn3)c2)CC1,-6.5,-13.3,1.6,19.3*,10.3,19.2
COc1ccc(N(Cc2cc(=O)[nH]c3ccccc23)C(C)=O)cc1,0.1,8.2,19.2,7.1,11.4,-3.7
CC(C)C(NC(=O)c1c(F)cccc1F)C(=O)N1CCN(S(=O)(=O)c2ccc(F)cc2)CC1 (stereo not given),.,.,13.8,.,-9.8,.
O=C(CCC(=O)N1CCOc2ccccc21)NCCCN1CCN(Cc2ccccc2)CC1,6.7,-2.5,8.7,20.8*,-2.7,3.1
COc1cc(OC)cc(C(=O)NCc2ccc(-n3cccc3)cc2)c1,9.8,-7.2,0.0,-1.1,6.6,6.8
CCN(CC)C(=O)CSc1nc2c(sc(=S)n2-c2ccccc2)c(=O)n1Cc1ccco1,66.6*,43.1,-25.7,16.5,4.5,23.6
